# Bioassay records from PubChem.
# HCV NS3 hel inh: inhibitors of HCV NS3 helicase, primary screen, biochemical, Cy5 molecular beacon fluorescence; Hepatitis C virus NS3 helicase; NS3 helicase DNA unwinding; inhibition, % at 10.9 µM; 290,000 compounds, 0.56% hits; AID 1800, 2009;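 active = inhibition above the mean of all tested compounds plus 3 SD, set per campaign, cut at about 35% in these data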;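 also: 0% = DMSO wells and 100% = thioflavine S control wells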
#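 Assay system: hepatitis C virus NS3 helicase domain fragment enzyme. Also added: annealed dual-labelled DNA beacon duplex, ATP-started. Timing: 1 h reaction at 25 °C, ATP-initiated. Technique: Cy5 fluorescence at 0 and 60 min, beacon hairpin quenching. Evaluation: % inhibition of unwinding. Replication: one well per compound.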
# NSD2 HMT inh: NSD2 histone methyltransferase inhibitors, primary screen, biochemical, AlphaScreen, single concentration, set 2; inhibition, % at 12.5 µM; 310,000 compounds, 0.54% hits; NSD2 peptide methylation, 120 min
# Target sequence (O96028 whole entry, looked up): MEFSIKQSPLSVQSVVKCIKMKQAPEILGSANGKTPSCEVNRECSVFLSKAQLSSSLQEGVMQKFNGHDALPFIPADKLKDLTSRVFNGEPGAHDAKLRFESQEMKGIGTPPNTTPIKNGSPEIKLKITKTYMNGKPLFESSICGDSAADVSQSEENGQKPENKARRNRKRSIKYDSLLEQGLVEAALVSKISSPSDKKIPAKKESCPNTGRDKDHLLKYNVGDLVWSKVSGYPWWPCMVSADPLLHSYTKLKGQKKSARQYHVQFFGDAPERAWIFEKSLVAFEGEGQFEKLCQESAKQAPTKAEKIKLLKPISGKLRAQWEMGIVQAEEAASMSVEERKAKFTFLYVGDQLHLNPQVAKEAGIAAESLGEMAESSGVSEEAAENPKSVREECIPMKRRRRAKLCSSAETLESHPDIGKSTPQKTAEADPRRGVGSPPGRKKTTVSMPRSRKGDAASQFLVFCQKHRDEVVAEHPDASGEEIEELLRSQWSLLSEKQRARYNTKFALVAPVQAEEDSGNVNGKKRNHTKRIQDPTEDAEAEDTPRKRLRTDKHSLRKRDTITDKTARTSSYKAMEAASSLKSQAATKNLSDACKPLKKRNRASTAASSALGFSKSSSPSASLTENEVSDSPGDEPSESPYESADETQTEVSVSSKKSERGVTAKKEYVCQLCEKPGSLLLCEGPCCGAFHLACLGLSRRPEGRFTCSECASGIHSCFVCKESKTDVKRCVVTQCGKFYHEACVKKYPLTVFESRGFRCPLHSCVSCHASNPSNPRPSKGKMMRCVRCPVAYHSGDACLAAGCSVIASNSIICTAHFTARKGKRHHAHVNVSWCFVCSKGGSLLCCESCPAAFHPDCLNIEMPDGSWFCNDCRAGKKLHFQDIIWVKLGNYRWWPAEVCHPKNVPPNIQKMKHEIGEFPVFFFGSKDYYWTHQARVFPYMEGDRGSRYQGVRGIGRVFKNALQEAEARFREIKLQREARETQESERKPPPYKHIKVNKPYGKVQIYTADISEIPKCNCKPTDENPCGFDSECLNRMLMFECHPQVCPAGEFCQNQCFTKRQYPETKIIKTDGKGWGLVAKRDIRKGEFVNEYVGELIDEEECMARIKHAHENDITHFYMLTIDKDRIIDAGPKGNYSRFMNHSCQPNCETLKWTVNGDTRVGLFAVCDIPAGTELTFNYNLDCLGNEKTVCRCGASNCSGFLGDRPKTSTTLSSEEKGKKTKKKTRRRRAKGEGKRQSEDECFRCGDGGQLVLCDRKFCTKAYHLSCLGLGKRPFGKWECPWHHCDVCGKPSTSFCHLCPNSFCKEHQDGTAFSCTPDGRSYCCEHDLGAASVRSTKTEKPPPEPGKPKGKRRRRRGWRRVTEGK
# CASP6 VEID inh: human caspase-6 inhibitors, primary screen, biochemical, VEID-R110 fluorescence, single point, set 2 | purified caspase-6, Z-VEID-R110 cleavage fluorescence | P55212 | 350,000 compounds, 0.53% hits | inhibition, % at 12.5 µM;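 active = mean inhibition across replicates at least about 35%, with every replicate also reaching that limit, limit read from the data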;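 also: 0% = median of neutral control wells and 100% = no fluorescence left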
# DNMT1 block: human DNMT1 methyltransferase inhibitors, primary screen, biochemical, molecular beacon, fluorescence, HinP1I cleavage, uHTS; 360,000 compounds, 0.83% hits; inhibition (reported as % activation of signal), % at 10 µM; DNA (cytosine-5)-methyltransferase 1 (Homo sapiens), P26358
# * marks the source's active call; other numbers are inactive results; x = not tested or not shown; + = active, no number. Sampled rows, rich in hits. Any-hit rate of the full collection: about 1.5%. Rule as the data show it, unless noted: active = inhibition above about 50%; inactive = the rest.
SMILES,HCV NS3 hel inh,NSD2 HMT inh,CASP6 VEID inh,DNMT1 block
C=C[C@]1(C)C=C2C(=O)[C@@]3(O)OC(=O)[C@@]4(CCCC(C)(C)[C@H]34)[C@@]2(O)CC1,x,x,37*,-30
CCOC(=O)c1c(C)oc2c1cc(NS(=O)(=O)c1ccc(C(=O)O)cc1)c1ccccc12,-22,50,62*,-26
CN(c1ccccc1)S(=O)(=O)c1cccc(C(=O)OCC(=O)Nc2ccc(C(N)=O)cc2)c1,x,6,40*,-3
CCc1oc(C(=O)O)cc1CN(CC)CC,-4,7,-1,1
Cc1cc(SCC(=O)c2ccc(O)c(O)c2)n2nc(C)c(-c3ccccc3)c2n1,25,11,39*,-4
CCn1cc(CNC(=S)Nc2cccc3ccccc23)cn1,4,0,53*,-3
C=C(CCC(=O)c1ccccc1)C(=O)c1ccccc1,-16,4,61*,25
O=C(c1ccc(-c2nnc(Nc3cccc(Cl)c3)c3ccccc23)cc1)N1C[C@H]2C[C@H](C1)c1cccc(=O)n1C2,-4,-2,x,74*
O=[N+]([O-])c1ccccc1/C=C\C=N\N1CCN(c2ccccc2)CC1,-13,93*,1,-6
Cc1cc(C)cc(OCC(=O)Nc2ccc(N3CCCC3)cc2)c1,-52,x,x,65*
O=C(Cn1cc(COc2ccc(C(=O)c3ccccc3)cc2)nn1)c1ccc(O)cc1,x,x,15,39
Cc1ccc(-c2cc(C(=O)Nc3sc4c(c3C(=O)NCc3ccco3)CCC4)[nH]n2)c(O)c1,0,1,-1,-10
CNC[C@@H]1OCCCC[C@@H](C)Oc2ccc(NC(=O)Nc3c(C)noc3C)cc2C(=O)N([C@H](C)CO)C[C@H]1C,x,x,-1,x
Cc1nc2ccc(NC(=O)CCC3CCCC3)cc2s1,-3,-2,81*,-4
COc1cccc(/C=C2/C(=O)NN(c3ccc(C)c(C)c3)C2=O)c1,0,5,8,-1
COc1ccc(CN2CCN(c3nc4ccccc4s3)CC2)cc1,23,x,-9,1
CC(C)OCCCNC(=O)CN1C(=O)COc2ccc(S(=O)(=O)N3CCCCCC3)cc21,16,x,37*,-2
Cc1ccc(NC2=CC(=O)C(=O)c3ccccc32)c(C)c1,x,3,19,13
O=[N+]([O-])c1ccccc1S(=O)(=O)Nc1nc2ccccc2s1,-9,-1,44*,-2
Cc1ccccc1NC1=C/C(=N\S(=O)(=O)c2cccs2)c2ccccc2C1=O,1,44,x,69*
CC(C)NC(=O)N[C@H]1CC[C@@H](CC(=O)NCCN2CCCC2)O[C@H]1CO,x,x,-16,x
COc1ccc(-c2csc(=Nc3ccccc3)n2CC(O)c2ccc([N+](=O)[O-])cc2)cc1 (stereo not drawn),x,2,x,x
Cc1ccc2nc(/C(C#N)=C/c3ccc(O)c(O)c3)[nH]c2c1,24,94*,20,23
O=C(NCCc1ccccc1)[C@H]1[C@H](CO)[C@H]2Cn3c(cccc3=O)[C@@H]1N2CC1CC1,x,x,-3,x
CCOc1cc(/C=N/NC(=O)c2ccc(-c3csc(Nc4ccc(C)cc4)n3)cc2)ccc1OCC(=O)O,32,-5,50*,78*
SMILES,HCV NS3 hel inh,NSD2 HMT inh,CASP6 VEID inh,DNMT1 block
O=Cc1ccc(OCc2cn(CC(=O)c3ccc(O)cc3)nn2)cc1,x,x,2,5
CCn1c(CNC(=O)COc2ccc(C(C)C)cc2)nnc1SCC(=O)Nc1ccccc1F,6,3,53*,-4
C[C@H](NC(=O)C[C@H]1C=C[C@@H](NC(=O)C2CCC2)[C@H](CO)O1)c1ccccc1,x,x,-3,x
CC1CC(C)CN(S(=O)(=O)c2ccc(F)c(C(=O)NC3CCCCC3C)c2)C1 (stereo not drawn),x,-1,62*,3
O=C1/C(=C\c2cccc(O)c2O)SC(=S)N1Cc1ccccc1,13,52*,28,-22
Cn1c(=O)[nH]c(=O)c2c1nc(CN1CCOCC1)n2CCc1ccccc1,2,18,x,4
C#CC(=O)CC1(CN(Cc2ccccc2)C(=O)OC(C)(C)C)CCCCC1,x,x,0,54*
O=C(NC1CCCC1)[C@@H]1[C@@H](CO)[C@@H]2Cn3c(cccc3=O)[C@@H]2N1CCc1ccccc1,x,x,1,x
CCN(CC)CCOC(=O)c1ccc(N/C=C(/C#N)c2nc(-c3cc4ccccc4oc3=O)cs2)cc1,-4,-1,-4,50*
CCCNC(=O)N1[C@@H](CO)[C@@H]2c3ccccc3N(C(=O)Nc3cccc(F)c3)C[C@@H]21,x,x,1,x
Nc1cccnc1Oc1ccc(F)cc1,3,38,52*,1
O=C(NCC(c1ccco1)N1CCc2ccccc2C1)c1ccc(Cl)cc1 (stereo not drawn),x,0,63*,-1
C/C=C/c1ccc([C@@H]2[C@H](CO)N(C(=O)C3CCCC3)C23CN(S(C)(=O)=O)C3)cc1,x,x,58*,x
CC1(C)OC(=O)C(=Cc2ccc(-c3ccc(Cl)c(C(=O)O)c3)o2)C(=O)O1,29,x,58*,52*
O=c1[nH]c(=O)n(C(c2ccccc2)c2ccccc2)cc1Br,-4,-4,-2,-3
CC(C)OCCCN(C)C1CCN(S(=O)(=O)c2ccc(-c3cc(C(F)(F)F)on3)s2)CC1,x,0,x,x
Cc1cccc(C)c1OCc1nc2ccccc2[nH]1,-2,-3,43*,17
COc1cccc(NC(=O)N[C@@H]2C=C[C@@H](CC(=O)Nc3ccccc3)O[C@@H]2CO)c1,x,x,1,x
O=C1CCCN1CCCNc1ncnc2c1[nH]c1ccc(Cl)cc12,-17,1,1,-10
COc1cc(CN2CCc3ccccc3C2)cc([N+](=O)[O-])c1O,20,-1,47*,2
COC1=C(Nc2ccc(C)cc2)C(=O)c2ccccc2C1=O,0,78*,7,-13
O=C(Cc1ccccn1)N1CC(=O)N2[C@H](CO)[C@H](c3ccc(C#CC4CCCC4)cc3)[C@@H]2C1,x,x,0,x
O=C(C[C@@H]1C=C[C@H](NC(=O)Nc2ccc3c(c2)OCO3)[C@H](CO)O1)NCc1ccc2c(c1)OCO2,x,x,-4,x
C[C@@H]1CN([C@@H](C)CO)S(=O)(=O)c2ccc(-c3ccncc3)cc2O[C@H]1CN(C)S(=O)(=O)c1ccccc1F,x,x,-4,x
CC1(OC(=O)c2cccs2)C(=O)C=C2C=C3CCCN3C=C2C1=O (stereo not drawn),x,x,x,100*
COc1ccc(N2C(=O)[C@@H]3[C@H](C2=O)[C@H]2c4ccccc4C=CN2[C@@H]3C(C)=O)cc1,8,14,84*,-21
CN(C)CCCNC(=O)C[C@@H]1CC[C@H](NS(=O)(=O)c2ccc(F)cc2)[C@H](CO)O1,x,x,2,x
